Measurements taken from ChEMBL document CHEMBL1126123, “Reversible inhibitors of the gastric (H+/K+)-ATPase. 3. 3-substituted-4-(phenylamino)quinolines” (J Med Chem, 1992).

Key:
[1] = biological target: Potassium-transporting ATPase (Rattus norvegicus) (UniProt P09626+P18598); test: Inhibition of pentagastrin stimulated gastric acid secretion in anesthetized rat at 10 umol/kg upon intravenous administration; assay type: functional, organism-based; settings: Stomach
[2] = biological target: T1, Potassium-transporting ATPase (Sus scrofa, UniProt P19156); test: […] inhibit the activity of K+ stimulated gastric ATPase; assay type: tissue-based, Stomach
Method in brief: (§1)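 Initial screen of K+-stimulated ATPase activity in a lyophilized gastric vesicle preparation at pH 7, in vitro.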

[3] = biological target: T2, Potassium-transporting ATPase subunit beta (Rattus norvegicus) (UniProt P18598); test: Inhibition of pentagastrin stimulated gastric acid secretion in anesthetized rat upon intravenous administration; assay type: functional, organism-based; settings: Stomach
T2 sequence (whole entry): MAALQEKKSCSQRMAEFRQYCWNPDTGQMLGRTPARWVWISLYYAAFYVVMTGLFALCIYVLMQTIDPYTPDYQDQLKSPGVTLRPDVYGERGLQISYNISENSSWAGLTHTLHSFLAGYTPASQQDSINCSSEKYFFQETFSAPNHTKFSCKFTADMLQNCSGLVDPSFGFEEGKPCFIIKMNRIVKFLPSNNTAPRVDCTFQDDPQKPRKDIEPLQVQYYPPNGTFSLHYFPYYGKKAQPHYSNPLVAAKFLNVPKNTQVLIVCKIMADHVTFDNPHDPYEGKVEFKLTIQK
Method in brief: (§2)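 Anesthetized rat with lumen-perfused stomach; acid secretion induced by pentagastrin; compound given intravenously.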

Canis familiaris [4] = test: Inhibition of histamine stimulated gastric acid secretion was tested in heidenhain pouch dog upon intravenous administration; assay type: functional; settings: Canis lupus familiaris, Stomach
Canis familiaris [5] = test: Inhibition of histamine stimulated gastric acid secretion was tested in heidenhain pouch dog upon oral administration; assay type: functional; settings: Canis lupus familiaris, Stomach
Canis familiaris [6] = test: Inhibition of histamine stimulated gastric acid secretion was tested in heidenhain pouch dog at 1 umol/kg upon intravenous administration; assay type: functional; settings: Canis lupus familiaris, Stomach
Canis familiaris [7] = test: Inhibition of histamine stimulated gastric acid secretion was tested in heidenhain pouch dog at 4 uM/kg upon oral administration; assay type: functional, Canis lupus familiaris, Stomach
[8] = biological target: T1, Potassium-transporting ATPase; test: (§3) […] inhibit the activity of gastric H+/K+ ATPase; assay type: tissue-based, Stomach; method in brief: as §1
Rattus norvegicus [9] = test: inhibition pentagastrin stimulated gastric acid secretion in anesthetized rat when compound (10 umol/kg) administered intravenously; assay type: functional, Stomach
[10] = biological target: T3, Potassium-transporting ATPase (Sus scrofa) (UniProt P18434+P19156); test: as §3; assay type: tissue-based; settings: Stomach; method in brief: as §1
Rattus norvegicus [11] = test: Compound was evaluated for inhibition pentagastrin stimulated gastric acid secretion in anesthetized rat when administered intravenously.; assay type: functional; settings: Stomach, iv; method in brief: as §2
[12] = biological target: T3, Potassium-transporting ATPase (Sus scrofa); test: […] inhibit the activity of K+ stimulated gastric ATPase at 100 uM; assay type: tissue-based; settings: Stomach

T1 sequence (P18434 whole entry): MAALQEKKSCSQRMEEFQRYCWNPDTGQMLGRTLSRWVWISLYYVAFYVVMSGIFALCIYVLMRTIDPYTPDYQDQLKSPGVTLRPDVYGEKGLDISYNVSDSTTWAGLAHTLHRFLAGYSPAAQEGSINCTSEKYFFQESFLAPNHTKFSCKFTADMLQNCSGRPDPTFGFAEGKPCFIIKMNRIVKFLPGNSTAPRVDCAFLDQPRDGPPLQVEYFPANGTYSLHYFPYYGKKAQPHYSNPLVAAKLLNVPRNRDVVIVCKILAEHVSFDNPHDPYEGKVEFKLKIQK
T1 sequence (P19156 whole entry): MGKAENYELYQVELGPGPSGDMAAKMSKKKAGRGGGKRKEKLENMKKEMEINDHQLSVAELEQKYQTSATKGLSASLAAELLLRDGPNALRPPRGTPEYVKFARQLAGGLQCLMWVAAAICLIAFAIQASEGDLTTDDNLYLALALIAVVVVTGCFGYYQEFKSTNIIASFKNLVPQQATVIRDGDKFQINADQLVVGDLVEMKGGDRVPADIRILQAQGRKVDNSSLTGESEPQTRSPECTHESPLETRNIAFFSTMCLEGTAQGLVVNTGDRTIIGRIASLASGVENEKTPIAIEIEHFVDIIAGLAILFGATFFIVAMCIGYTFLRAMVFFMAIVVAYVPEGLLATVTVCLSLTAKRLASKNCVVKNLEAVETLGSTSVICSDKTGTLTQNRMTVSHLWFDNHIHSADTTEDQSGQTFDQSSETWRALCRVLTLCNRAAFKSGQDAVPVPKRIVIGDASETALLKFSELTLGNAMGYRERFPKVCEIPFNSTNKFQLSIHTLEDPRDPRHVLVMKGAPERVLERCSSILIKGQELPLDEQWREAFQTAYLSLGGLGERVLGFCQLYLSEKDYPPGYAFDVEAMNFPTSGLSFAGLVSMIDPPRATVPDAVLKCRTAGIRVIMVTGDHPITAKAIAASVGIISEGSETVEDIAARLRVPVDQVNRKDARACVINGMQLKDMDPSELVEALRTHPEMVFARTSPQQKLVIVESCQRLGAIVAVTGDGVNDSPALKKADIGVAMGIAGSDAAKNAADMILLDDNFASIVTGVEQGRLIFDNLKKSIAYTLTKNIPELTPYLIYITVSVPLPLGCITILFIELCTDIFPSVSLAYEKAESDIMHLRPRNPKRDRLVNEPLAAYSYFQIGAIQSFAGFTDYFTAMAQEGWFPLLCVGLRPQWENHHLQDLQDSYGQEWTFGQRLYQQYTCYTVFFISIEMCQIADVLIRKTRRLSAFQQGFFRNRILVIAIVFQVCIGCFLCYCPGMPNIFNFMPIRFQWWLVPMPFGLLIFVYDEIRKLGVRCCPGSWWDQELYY

Row | SMILES | inhibition [1] | IC50 [2] | further results
1 | C=CCNC(=O)c1cnc2c(OC)cccc2c1Nc1ccccc1C | 38% | 3.45 µM | 
2 | COc1cccc2c(Nc3ccccc3C)c(C(=O)C3CCC3)cnc12 | 47% | 1.2 µM | 
3 | CCCSc1cnc2ccccc2c1Nc1ccccc1C | 11% | 5.14 µM | 
4 | CCOC(=O)c1cnc2ccccc2c1Nc1ccccc1C | 49% | 0.6 µM | 
5 | CCNC(=O)c1cnc2c(OC)cccc2c1Nc1ccccc1C | 58% | 2.94 µM | 
6 | CCCC(=O)c1cnc2c(OC)cccc2c1Nc1ccccc1C |  | 1.05 µM | ED50 [3]: 2.62 µmol/kg; ED50 (Canis familiaris [4]): 0.26 µmol/kg; ED50 (Canis familiaris [5]): 1.6 µmol/kg
7 | COc1cccc2c(Nc3ccccc3C)ccnc12 |  | 0.1 µM | ED50 [3]: 12.7 µmol/kg
8 | COc1cccc2c(Nc3ccccc3C)c(C(=O)C(C)C)cnc12 |  | 1.09 µM | ED50 [3]: 1.92 µmol/kg; inhibition in vivo at 1 µmol/kg (Canis familiaris [6]): 75%; Inhibition (Canis familiaris [7]): 44.6%
9 | COCC(=O)c1cnc2c(OC)cccc2c1Nc1ccccc1C |  | 12.1 µM | ED50 [3]: 12.2 µmol/kg
10 | CCCC(O)c1cnc2c(OC)cccc2c1Nc1ccccc1C (stereo not given) |  | 55 µM | 
11 | COc1cccc2c(Nc3ccccc3C)c(C(C)=O)cnc12 |  | 4.8 µM | ED50 [3]: 13.2 µmol/kg; inhibition in vivo at 1 µmol/kg (Canis familiaris [6]): 11%
12 | COc1cccc2c(Nc3ccccc3C)c(C(=O)NCc3ccccc3)cnc12 | 13% | 49 µM | 
13 | CCCCNC(=O)c1cnc2c(OC)cccc2c1Nc1ccccc1C | 30% | 65 µM | 
14 | COc1cccc2c(Nc3ccccc3C)c(C(=O)c3ccccc3)cnc12 |  | 16.1 µM | 
15 | COc1cccc2c(Nc3ccccc3C)c(CO)cnc12 |  |  | IC50 [8]: 11.6 µM; Inhibition (Rattus norvegicus [9]): 5%
16 | Cc1ccccc1Nc1ccnc2ccccc12 | 16% | 1.43 µM | 
17 | Cc1ccccc1Nc1c(N)cnc2ccccc12 | 27% | 30.6 µM | 
18 | COc1cccc2c(Nc3ccccc3C)c(C(=O)O)cnc12 |  |  | inhibition [10]: 30%
19 | COc1cccc2c(Nc3ccccc3C)c(C(=O)C(C)(C)C)cnc12 | 63% | 2.6 µM | Inhibition (Canis familiaris [7]): 11.3%
20 | COc1cccc2c(Nc3ccccc3C)c(C(C)O)cnc12 (stereo not given) |  | 24 µM | 
21 | CCC(CC)C(=O)c1cnc2c(OC)cccc2c1Nc1ccccc1C | 55% | 1.8 µM | 
22 | CCOC(=O)c1cnc2c(OC)cccc2c1Nc1ccccc1C.Cl |  |  | ED50 (Canis familiaris [4]): 0.49 µmol/kg; ED50 (Rattus norvegicus [11]): 8.23 µmol/kg; Inhibition (Canis familiaris [7]): 11.1%

Row | SMILES | inhibition [1] | IC50 [2] | further results
23 | CO/N=C(\C)c1cnc2c(OC)cccc2c1Nc1ccccc1C |  | 20.5 µM | 
24 | COc1cccc2c(Nc3ccccc3C)c(C)cnc12 | 12.5% | 6.1 µM | 
25 | CCC(=O)c1cnc2c(OC)cccc2c1Nc1ccccc1C |  | 0.4 µM | ED50 [3]: 1.39 µmol/kg; inhibition in vivo at 1 µmol/kg (Canis familiaris [6]): 80.9%; Inhibition (Canis familiaris [7]): 92.3%
26 | CNC(=O)c1cnc2c(OC)cccc2c1Nc1ccccc1C |  |  | IC50 [8]: 6.73 µM; Inhibition (Rattus norvegicus [9]): 28%
27 | COc1cccc2c(Nc3ccccc3C)c(C(N)=O)cnc12 |  |  | IC50 [8]: 15.3 µM
28 | COc1cccc2c(Nc3ccccc3C)c(C(=O)OCCN(C)C)cnc12 | 19% | 44 µM | 
29 | CCCNC(=O)c1cnc2c(OC)cccc2c1Nc1ccccc1C | 40% | 22 µM | 
30 | COc1cccc2c(Nc3ccccc3C)c(C(=O)N3CCCC3)cnc12 | 15% |  | inhibition [12]: 20%
31 | COc1cccc2c(Nc3ccccc3C)c(C(=O)C3CCCCC3)cnc12 | 42% | 3.8 µM | 
32 | COc1cccc2c(Nc3ccccc3C)c(C(=O)NC(C)(C)CO)cnc12 | 13% |  | inhibition [12]: 26%
33 | CCOC(=O)c1cnc2c(OC)cccc2c1Nc1ccccc1.Cl |  |  | IC50 [8]: 3.54 µM; Inhibition (Rattus norvegicus [9]): 38%
34 | CCOC(=O)c1cnc2c(OC)cccc2c1N(C)c1ccccc1 |  | 89 µM | 
35 | CCC[S+]([O-])c1cnc2ccccc2c1Nc1ccccc1C (stereo not given) | 21% |  | inhibition [12]: 19%
36 | CCCCCC(=O)c1cnc2c(OC)cccc2c1Nc1ccccc1C |  | 2.77 µM | ED50 [3]: 10.7 µmol/kg
37 | CCCc1cnc2c(OC)cccc2c1Nc1ccccc1C | 34% | 8.63 µM | 
38 | Cc1ccccc1Nc1c(Br)cnc2ccccc12 | 31% | 14.1 µM | 
39 | CCCC(=O)c1cnc2c(OC)cccc2c1Nc1ccccc1 | 34% | 4 µM | 
40 | COc1cccc2c(Nc3ccccc3C)c(C(=O)C3CCCC3)cnc12 | 56% | 1.7 µM | Inhibition (Canis familiaris [7]): 55.7%
41 | CCCC(=O)c1cnc2ccccc2c1Nc1ccccc1C |  | 0.97 µM | ED50 [3]: 5.45 µmol/kg; inhibition in vivo at 1 µmol/kg (Canis familiaris [6]): 45.4%
42 | CCOC(=O)c1cnc2c(OC)cccc2c1Oc1ccccc1C |  |  | inhibition [12]: 13%
43 | CN/C(=N\CCSCc1nc[nH]c1C)NC#N [CIMETIDINE] |  |  | ED50 (Canis familiaris [4]): 1.7 µmol/kg; ED50 (Canis familiaris [5]): 8.5 µmol/kg
44 | Cc1ccccc1Nc1c([N+](=O)[O-])cnc2ccccc12 | 30% |  | 
